Assay results as given in ChEMBL document CHEMBL1649151, “Urinary bactericidal activity of Doripenem versus that of levofloxacin in patients with complicated urinary tract infections or pyelonephritis” (Antimicrob Agents Chemother, 2009).
Values after ≈ are worked out from the molar mass of the structure shown.

Tests used:
Escherichia coli [1] = test: Antimicrobial activity against Escherichia coli 1780063 B-A isolated from patient with pyelonephritis assessed as >3-log reduction in urinary bacterial titer after 20 hrs; assay type: functional, Urine
Procedure, shortened: (§1)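 Urine was collected before dosing and on day 3 of i.v. therapy (steady state), in 4-h intervals from infusion start (0–4 to 20–24 h), stored at −80°C and sterile filtered. It was serially diluted twofold (1:0 to 1:131,072) in the patient's drug-free pre-dose urine. Microdilution used an inoculum of 1.0 x 10^6–9.5 x 10^6 CFU/ml, incubated 18 h at 37°C, then subcultured 24 h on blood agar. The endpoint was >99.9% kill, reported as reciprocal titer.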

Escherichia coli [2] = test: Antimicrobial activity against Escherichia coli 1889646 B-F isolated from patient with pyelonephritis assessed as >3-log reduction in urinary bacterial titer after 16 hrs; assay type: functional, Urine
Procedure, shortened: (§2)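 Urine was collected on day 3 of i.v. therapy (steady state) over 4-h intervals from infusion start (0–4 to 20–24 h), stored at –80°C and sterile filtered. It was serially diluted twofold (1:0 up to 1:131,072) in the patient's own pre-dose drug-free urine. Microdilution used a final inoculum of 1.0 x 10^6 to 9.5 x 10^6 CFU/ml, incubated 18 h at 37°C in air. 10 µl was subcultured onto 5% blood Columbia agar for 24 h at 37°C. The bactericidal endpoint was >99.9% (>3-log) kill, reported as a reciprocal titer.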

Escherichia coli [3] = test: Antimicrobial activity against Escherichia coli 1949826 B-L isolated from patient with pyelonephritis assessed as >3-log reduction in urinary bacterial titer after 12 hrs; assay type: functional, Urine
Procedure, shortened: (§3)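 Patient urine was collected on day 3 of i.v. therapy (steady state) over 4-h intervals after infusion start, stored at –80°C, and sterile filtered. It was twofold serially diluted (1:0 to 1:131,072) in the patient's own pre-dose drug-free urine, inoculated to 1.0 x 10^6–9.5 x 10^6 CFU/ml, and incubated for 18 h at 37°C. Subcultures were grown on blood agar for 24 h. The UBT is the reciprocal of the highest dilution giving >99.9% kill.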

Escherichia coli [4] = test: Antimicrobial activity against Escherichia coli 1949825 B-K isolated from patient with pyelonephritis assessed as >3-log reduction in urinary bacterial titer after 12 hrs; assay type: functional, Urine; procedure, shortened: as §3
Enterococcus faecalis [5] = test: Antimicrobial activity against Enterococcus faecalis 2215770 B-T isolated from patient with pyelonephritis by Etest; assay type: functional
Escherichia coli [6] = test: Antimicrobial activity against Escherichia coli 2297257 B-W isolated from patient with pyelonephritis by Etest; assay type: functional
Enterococcus faecalis [7] = test: Antimicrobial activity against Enterococcus faecalis 2215770 B-T isolated from patient with pyelonephritis assessed as >3-log reduction in urinary bacterial titer after 8 hrs; assay type: functional, Urine; procedure, shortened: as §1
Escherichia coli [8] = test: Antimicrobial activity against Escherichia coli 1949826 B-L isolated from patient with pyelonephritis assessed as >3-log reduction in urinary bacterial titer after 8 hrs; assay type: functional, Urine; procedure, shortened: as §3
[9] = system: Staphylococcus haemolyticus; test: Antimicrobial activity against Staphylococcus haemolyticus 1949819 B-M isolated from patient with pyelonephritis assessed as >3-log reduction in urinary bacterial titer after 8 hrs; assay type: functional, Urine
Enterococcus faecalis [10] = test: Antimicrobial activity against Enterococcus faecalis 2215770 B-T isolated from patient with pyelonephritis assessed as >3-log reduction in urinary bacterial titer after 4 hrs; assay type: functional, Urine; procedure, shortened: as §1
Escherichia coli [11] = test: Antimicrobial activity against Escherichia coli 1889646 B-F isolated from patient with pyelonephritis assessed as >3-log reduction in urinary bacterial titer after 4 hrs; assay type: functional, Urine; procedure, shortened: as §2
Escherichia coli [12] = test: Antimicrobial activity against Escherichia coli 1821385 B-C isolated from patient with pyelonephritis assessed as >3-log reduction in urinary bacterial titer after 4 hrs; assay type: functional, Urine; procedure, shortened: as §2
[13] = T>MIC in Prevotella spp.-infected patient at 250 to 1000 mg/kg administered every 8 hrs; assay type: functional; details: dose mg/kg 250-1000; pooled result: one value given for 10 cell lines, strains, targets or settings
[14] = system: Staphylococcus haemolyticus; test: Antimicrobial activity against Staphylococcus haemolyticus 1949819 B-M isolated from patient with pyelonephritis assessed as >3-log reduction in urinary bacterial titer after 24 hrs; assay type: functional, Urine
Enterococcus faecalis [15] = test: Antimicrobial activity against Enterococcus faecalis 2215770 B-T isolated from patient with pyelonephritis assessed as >3-log reduction in urinary bacterial titer after 20 hrs; assay type: functional, Urine; procedure, shortened: as §1
Escherichia coli [16] = test: Antimicrobial activity against Escherichia coli 1949826 B-L isolated from patient with pyelonephritis assessed as >3-log reduction in urinary bacterial titer after 20 hrs; assay type: functional, Urine; procedure, shortened: as §3
Escherichia coli [17] = test: Antimicrobial activity against Escherichia coli 1655646 A-Y isolated from patient with pyelonephritis assessed as >3-log reduction in urinary bacterial titer after 4 hrs; assay type: functional, Urine; procedure, shortened: as §1
Escherichia coli [18] = test: Antimicrobial activity against Escherichia coli 1780064 A-X isolated from patient with pyelonephritis assessed as >3-log reduction in urinary bacterial titer after 4 hrs; assay type: functional, Urine; procedure, shortened: as §2
Escherichia coli [19] = test: Antimicrobial activity against Escherichia coli 1655646 A-Y isolated from patient with pyelonephritis assessed as >3-log reduction in urinary bacterial titer after 20 hrs; assay type: functional, Urine; procedure, shortened: as §1
Pseudomonas aeruginosa [20] = test: Antimicrobial activity against Pseudomonas aeruginosa 1821383 B-E isolated from patient with pyelonephritis assessed as >3-log reduction in urinary bacterial titer after 16 hrs; assay type: functional, Urine
Escherichia coli [21] = test: Antimicrobial activity against Escherichia coli 2062716 B-R isolated from patient with pyelonephritis assessed as >3-log reduction in urinary bacterial titer after 16 hrs; assay type: functional, Urine; procedure, shortened: as §3
Staphylococcus aureus [22] = test: Antimicrobial activity against Staphylococcus aureus 2215767-9 B-S isolated from patient with pyelonephritis assessed as >3-log reduction in urinary bacterial titer after 16 hrs; assay type: functional, Urine
[23] = system: Staphylococcus epidermidis; test: Antimicrobial activity against Staphylococcus epidermidis 1949822 B-J isolated from patient with pyelonephritis assessed as >3-log reduction in urinary bacterial titer after 12 hrs; assay type: functional, Urine
Staphylococcus aureus [24] = test: Antimicrobial activity against Staphylococcus aureus 1889640 A-Z isolated from patient with pyelonephritis assessed as >3-log reduction in urinary bacterial titer after 12 hrs; assay type: functional, Urine
Pseudomonas aeruginosa [25] = test: Antimicrobial activity against Pseudomonas aeruginosa 1821383 B-E isolated from patient with pyelonephritis by Etest; assay type: functional
Serratia marcescens [26] = test: Antimicrobial activity against Serratia marcescens 2297260 B-U isolated from patient with pyelonephritis by Etest; assay type: functional
Escherichia coli [27] = test: Antimicrobial activity against Escherichia coli 2062716 B-R isolated from patient with pyelonephritis by Etest; assay type: functional
Escherichia coli [28] = test: Antimicrobial activity against Escherichia coli 1821386 B-D isolated from patient with pyelonephritis by Etest; assay type: functional
Enterococcus faecalis [29] = test: Antimicrobial activity against Enterococcus faecalis 2297262-10 B-V isolated from patient with pyelonephritis by Etest; assay type: functional
[30] = system: Staphylococcus epidermidis; test: Antimicrobial activity against Staphylococcus epidermidis 2297262-9 B-V isolated from patient with pyelonephritis assessed as >3-log reduction in urinary bacterial titer after 12 hrs; assay type: functional, Urine
Escherichia coli [31] = test: Antimicrobial activity against Escherichia coli 1889647 B-H isolated from patient with pyelonephritis assessed as >3-log reduction in urinary bacterial titer after 8 hrs; assay type: functional, Urine; procedure, shortened: as §2
Serratia marcescens [32] = test: Antimicrobial activity against Serratia marcescens 2297260 B-U isolated from patient with pyelonephritis assessed as >3-log reduction in urinary bacterial titer after 4 hrs; assay type: functional, Urine
Escherichia coli [33] = test: Antimicrobial activity against Escherichia coli 1821386 B-D isolated from patient with pyelonephritis assessed as >3-log reduction in urinary bacterial titer after 24 hrs; assay type: functional, Urine; procedure, shortened: as §2
Staphylococcus aureus [34] = test: Antimicrobial activity against Staphylococcus aureus 1889640 A-Z isolated from patient with pyelonephritis assessed as >3-log reduction in urinary bacterial titer after 20 hrs; assay type: functional, Urine

`C[C@@H](O)[C@H]1C(=O)N2C(C(=O)O)=C(S[C@@H]3CN[C@H](CNS(N)(=O)=O)C3)[C@H](C)[C@H]12` [DORIPENEM] gave a urinary bactericidal titer (Escherichia coli [1]) of 4096 reciprocal titer, a urinary bactericidal titer (Escherichia coli [2]) of 8192 reciprocal titer and a urinary bactericidal titer (Escherichia coli [3]) of 131000 reciprocal titer. The urinary bactericidal titer (Escherichia coli [4]) was 8192 reciprocal titer, the MIC (Enterococcus faecalis [5]) was 0.25 µg/mL (≈ 0.595 µM) and the MIC (Escherichia coli [6]) was 0.015 µg/mL (≈ 0.0357 µM). For the same compound, the urinary bactericidal titer (Enterococcus faecalis [7]) was 512 reciprocal titer, the urinary bactericidal titer (Escherichia coli [8]) was 32800 reciprocal titer and the urinary bactericidal titer [9] was 128 reciprocal titer. The urinary bactericidal titer (Enterococcus faecalis [10]) was 2048 reciprocal titer, the urinary bactericidal titer (Escherichia coli [11]) was 65500 reciprocal titer and the urinary bactericidal titer (Escherichia coli [12]) was 4096 reciprocal titer. For the same compound, the “fT>MIC” value [13] was 35%, the urinary bactericidal titer [14] was 128 reciprocal titer and the urinary bactericidal titer (Enterococcus faecalis [15]) was 2048 reciprocal titer. The urinary bactericidal titer (Escherichia coli [16]) was 65500 reciprocal titer.
For `C[C@H]1COc2c(N3CCN(C)CC3)c(F)cc3c(=O)c(C(=O)O)cn1c23.C[C@H]1COc2c(N3CCN(C)CC3)c(F)cc3c(=O)c(C(=O)O)cn1c23.O` [LEVOFLOXACIN], the urinary bactericidal titer (Escherichia coli [17]) was 2048 reciprocal titer, the urinary bactericidal titer (Escherichia coli [18]) was 1024 reciprocal titer and the urinary bactericidal titer (Escherichia coli [19]) was 1024 reciprocal titer. It also gave a urinary bactericidal titer (Pseudomonas aeruginosa [20]) of 128 reciprocal titer, a urinary bactericidal titer (Escherichia coli [21]) of 256 reciprocal titer and a urinary bactericidal titer (Staphylococcus aureus [22]) of 0 reciprocal titer. It also gave a urinary bactericidal titer [23] of 2 reciprocal titer, a urinary bactericidal titer (Staphylococcus aureus [24]) of 128 reciprocal titer and an MIC (Pseudomonas aeruginosa [25]) of 0.25 µg/mL. The MIC (Serratia marcescens [26]) was 0.19 µg/mL, the MIC (Escherichia coli [27]) was 0.032 µg/mL and the MIC (Escherichia coli [28]) was less than 0.03 µg/mL. It also gave an MIC (Enterococcus faecalis [29]) greater than 32 µg/mL, a urinary bactericidal titer [30] of 4 reciprocal titer and a urinary bactericidal titer (Escherichia coli [31]) of 2048 reciprocal titer. For the same compound, the urinary bactericidal titer (Serratia marcescens [32]) was 512 reciprocal titer, the urinary bactericidal titer (Escherichia coli [33]) was 2048 reciprocal titer and the urinary bactericidal titer (Staphylococcus aureus [34]) was 64 reciprocal titer.
